The text below walks through data of ChEMBL document CHEMBL1154662, “alphavbeta3 Integrin-targeting Arg-Gly-Asp (RGD) peptidomimetics containing oligoethylene glycol (OEG) spacers” (J Med Chem, 2009).

Assay [1] concerns the target Integrin alpha-IIb/beta-3 (Homo sapiens, UniProt P05106+P08514). The assay is described as follows: Inhibition of human integrin alpha2b beta3 receptor by fibrinogen competitive binding assay. Type of assay: protein-complex assay. The essentials:
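Platelet αIIbβ3, affinity-purified, adsorbed at 1 μg/mL in Tris buffer (2 mM CaCl2, 1 mM MgCl2 and MnCl2, pH 7.5) for 1 h at room temperature, then blocked with 1% albumin. Exposed 30 min to excess biotinylated fibrinogen with varied compound levels. Detection used anti-biotin–alkaline phosphatase and p-nitrophenyl phosphate, read at 405 nm. IC50 derived from at least two pooled dose-response experiments.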

The target in a further assay is Integrin alpha-V/beta-3 (Homo sapiens, UniProt P05106+P06756). The experiment in a line: Inhibition of human integrin alphav beta3 receptor by biotinylated vitronectin competitive binding assay. Type of assay: protein-complex assay. The essentials: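 Placenta-derived human αvβ3 adsorbed at 500 ng/mL in Tris buffer (2 mM CaCl2, 1 mM MgCl2 and MnCl2, pH 7.5), 1 h RT, then blocked with 1% albumin. Incubated 30 min with excess biotinylated vitronectin plus graded compound. Bound ligand detected with anti-biotin–alkaline phosphatase and p-nitrophenyl phosphate at 405 nm. IC50 taken from pooled dose-response curves of at least two experiments.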

The next assay is filed under the species Homo sapiens. The experiment in a line: Selectivity index, ratio of IC50 for human integrin alpha2b beta3 receptor to IC50 for human integrin alphav beta3 receptor.
In another assay the test system is HOP. The assay is described as follows: Inhibition of HOP cell adhesion on vitronectin coated plate by colorimetric method. Format: functional, cell-based. The following applies: Homo sapiens. In a few lines: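 HOP cells (bone marrow stromal, second subculture) preincubated 1 h at 37 °C with compound (10-4 to 10-12 M final) in serum-free IMDM, then 100 μL of 32000 cells/mL seeded on wells coated with human plasma vitronectin (5 μg/mL); adhesion 30 min at 37 °C. Adherent cells read via p-nitrophenyl N-acetyl β-D-glucosaminide hydrolysis, 405 nm. Expressed as absorbance ratio to untreated cells; ≥2 experiments, n = 6 wells.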

Structures are written as SMILES. Activity calls are given as the source filed them. The calls are words filed in the database; no cut-off is given here.

Consider `COCCOCCOCCOCC(=O)Nc1cc(C[C@H](NS(=O)(=O)c2cccc(C(F)(F)F)c2)C(=O)O)ccc1OCCCCNc1cc(C)ccn1`, for which the figures for the IC50 (in assay [1]; at Integrin alpha-V/beta-3) were 61 nM and 0.5 nM, respectively. For the same compound, the Ratio IC50 in the assay listed under Homo sapiens was determined as 122.

Consider `CC(=O)Nc1cc(C[C@H](NS(=O)(=O)c2cccc(C(F)(F)F)c2)C(=O)O)ccc1OCCCCNc1cc(C)ccn1`, for which the IC50 in assay [1] was 38 nM; on Integrin alpha-V/beta-3, 0.7 nM. Further, in the assay filed under Homo sapiens, the Ratio IC50 was 54.

As to `NCCCCOc1ccc(C[C@H](NS(=O)(=O)c2cccc(C(F)(F)F)c2)C(=O)O)cc1N`, the values for the IC50 (in assay [1]; at Integrin alpha-V/beta-3) were 154 nM and 428 nM, respectively. Also, the Ratio IC50 in the assay listed under Homo sapiens was found to be 0.35.

`Nc1cc(C[C@H](NS(=O)(=O)c2cccc(C(F)(F)F)c2)C(=O)O)ccc1OCCCCNC1=NCCCN1`: in the assay listed under Homo sapiens, the Ratio IC50 worked out at 126.

For `N=C(N)NCCCOc1ccc(C[C@H](NS(=O)(=O)c2cccc(C(F)(F)F)c2)C(=O)O)cc1N`, the Ratio IC50 in the assay listed under Homo sapiens came to 3.5.

In the case of `Nc1cc(C[C@H](NS(=O)(=O)c2cccc(C(F)(F)F)c2)C(=O)O)ccc1OCCCNc1ccccn1`, the IC50 in assay [1] was found to be 36 nM; at Integrin alpha-V/beta-3, 1.2 nM. Besides, the Ratio IC50 in the assay listed under Homo sapiens is 30.

In the case of `NCCCOc1ccc(C[C@H](NS(=O)(=O)c2cccc(C(F)(F)F)c2)C(=O)O)cc1N`, the IC50 is 429 nM in assay [1] and 138 nM on Integrin alpha-V/beta-3. The Ratio IC50 in the assay filed under Homo sapiens is 3.1.

Consider `Cc1cccc(NCCCCOc2ccc(C[C@H](NS(=O)(=O)c3cccc(C(F)(F)F)c3)C(=O)O)cc2N)n1`, for which the IC50 in assay [1] came to 121 nM; on Integrin alpha-V/beta-3, 1.7 nM. Besides, the Ratio IC50 in the assay filed under Homo sapiens was found to be 71.

As for `CC(=O)Nc1cc(C[C@H](NS(=O)(=O)c2cccc(C(F)(F)F)c2)C(=O)O)ccc1OCCCc1ccc2c(n1)NCCC2`, the result with HOP was Active. Moreover, the IC50 in assay [1] was determined as 71 nM; at Integrin alpha-V/beta-3, 0.6 nM. In addition, the Ratio IC50 in the assay listed under Homo sapiens is 118.

Regarding `Nc1cc(C[C@H](NS(=O)(=O)c2cccc(C(F)(F)F)c2)C(=O)O)ccc1OCCCCN=C1NCCCN1`, the half-maximal inhibitory concentration (IC50) in assay [1] worked out at 101 nM; at Integrin alpha-V/beta-3, 0.8 nM.

In the case of `Nc1cc(C[C@H](NS(=O)(=O)c2cccc(C(F)(F)F)c2)C(=O)O)ccc1OCCCNC1=NCCCN1`, the Ratio IC50 in the assay listed under Homo sapiens turned out to be 5.5.

Take `Cc1ccnc(NCCCCOc2ccc(C[C@H](NS(=O)(=O)c3cccc(C(F)(F)F)c3)C(=O)O)cc2N)c1`: the outcome in the assay on HOP was Active. Further, the IC50 in assay [1] is 106 nM; on Integrin alpha-V/beta-3, 0.6 nM. For the same compound, the Ratio IC50 in the assay filed under Homo sapiens is 177.

Turning to `N=C(N)NCCC[C@H](NC(=O)CN)C(=O)NCC(=O)N[C@@H](CC(=O)O)C(=O)N[C@@H](CO)C(=O)O`, the outcome with HOP was Active.

For the compound `N=C(N)NCCCCOc1ccc(C[C@H](NS(=O)(=O)c2cccc(C(F)(F)F)c2)C(=O)O)cc1N`, the figures for the IC50 (in assay [1]; at Integrin alpha-V/beta-3) were 7.3 nM and 1.7 nM, respectively. Moreover, the Ratio IC50 in the assay filed under Homo sapiens turned out to be 4.3.

`Nc1cc(C[C@H](NS(=O)(=O)c2cccc(C(F)(F)F)c2)C(=O)O)ccc1OCCCN=C1NCCCN1`: the IC50 in assay [1] worked out at 21.3 nM; at Integrin alpha-V/beta-3, 3.9 nM.

On to `NC(N)=NCCCOc1ccc(C[C@H](NS(=O)(=O)c2cccc(C(F)(F)F)c2)C(=O)O)cc1N`, for which the half-inhibitory concentration (IC50) in assay [1] was found to be 27 nM; on Integrin alpha-V/beta-3 it was 7.6 nM.

Take `Nc1cc(C[C@H](NS(=O)(=O)c2cccc(C(F)(F)F)c2)C(=O)O)ccc1OCCCCNc1ccccn1`: the results for the IC50 (in assay [1]; at Integrin alpha-V/beta-3) were 70 nM and 1.4 nM, respectively. Moreover, in the assay filed under Homo sapiens, the Ratio IC50 was found to be 50.

As for `Cc1ccnc(NCCCCOc2ccc(C[C@H](NS(=O)(=O)c3cccc(C(F)(F)F)c3)C(=O)O)cc2NC(=O)COCCOCCOCCN)c1`, the IC50 was determined as 28 nM in assay [1] and 0.9 nM on Integrin alpha-V/beta-3. The Ratio IC50 in the assay listed under Homo sapiens came to 31.

In the case of `Nc1cc(C[C@H](NS(=O)(=O)c2cccc(C(F)(F)F)c2)C(=O)O)ccc1OCCCCc1ccc2c(n1)NCCC2`, the IC50 came to 355 nM in assay [1] and 1.1 nM on Integrin alpha-V/beta-3. The Ratio IC50 in the assay listed under Homo sapiens was found to be 323.

For `Nc1cc(C[C@H](NS(=O)(=O)c2cccc(C(F)(F)F)c2)C(=O)O)ccc1OCCCc1ccc2c(n1)NCCC2`, the results for the IC50 (in assay [1]; at Integrin alpha-V/beta-3) were 141 nM and 0.1 nM, respectively. Besides, the Ratio IC50 in the assay listed under Homo sapiens was 1410.

As to `Cc1ccnc(NCCCCOc2ccc(C[C@H](NS(=O)(=O)c3cccc(C(F)(F)F)c3)C(=O)O)cc2NC(=O)COCCOCCOCCOCCOCCOCCN)c1`, the IC50 in assay [1] was 38 nM; on Integrin alpha-V/beta-3, 0.8 nM. Moreover, in the assay filed under Homo sapiens, the Ratio IC50 came to 47.

In general, IC50 refers to the concentration at which inhibition is half-maximal.
